In ChEMBL document CHEMBL1145192, “Discovery of a novel class of reversible non-peptide caspase inhibitors via a structure-based approach” (J Med Chem, 2005):
pIC50, pKi: −log10 of the molar value.

Tests used:
[1] = target: T1, Caspase-3 (Homo sapiens, UniProt P42574); assay: Inhibitory concentration against caspase-3 expressed in Escherichia coli. BL21(DE3) by fluorometric assay
T1 sequence (P42574 whole entry): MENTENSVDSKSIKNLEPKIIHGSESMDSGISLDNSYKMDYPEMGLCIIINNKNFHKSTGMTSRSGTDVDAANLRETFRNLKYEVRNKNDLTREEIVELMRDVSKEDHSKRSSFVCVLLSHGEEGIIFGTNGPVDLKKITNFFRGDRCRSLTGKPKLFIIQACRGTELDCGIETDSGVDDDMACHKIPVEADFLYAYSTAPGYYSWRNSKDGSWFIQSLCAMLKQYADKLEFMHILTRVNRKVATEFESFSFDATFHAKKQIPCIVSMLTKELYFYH

[2] = target: T2, Caspase-8 (Homo sapiens, UniProt Q14790); assay: Inhibitory concentration against caspase-8 expressed in Escherichia coli. BL21(DE3) by fluorometric assay
T2 sequence (Q14790 217-374 limits assumed): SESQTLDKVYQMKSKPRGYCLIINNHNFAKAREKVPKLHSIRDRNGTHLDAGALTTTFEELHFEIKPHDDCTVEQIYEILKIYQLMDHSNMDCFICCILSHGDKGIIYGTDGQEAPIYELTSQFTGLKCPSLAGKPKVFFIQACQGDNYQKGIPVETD
T2 sequence (Q14790 385-479 limits assumed): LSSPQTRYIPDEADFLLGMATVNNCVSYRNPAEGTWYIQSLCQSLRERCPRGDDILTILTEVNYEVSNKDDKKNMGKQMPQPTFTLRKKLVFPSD

[3] = target: T3, Caspase-7 (Homo sapiens, UniProt P55210); assay: Inhibitory concentration against caspase-7 expressed in Escherichia coli. BL21(DE3) by fluorometric assay
T3 sequence (P55210 whole entry): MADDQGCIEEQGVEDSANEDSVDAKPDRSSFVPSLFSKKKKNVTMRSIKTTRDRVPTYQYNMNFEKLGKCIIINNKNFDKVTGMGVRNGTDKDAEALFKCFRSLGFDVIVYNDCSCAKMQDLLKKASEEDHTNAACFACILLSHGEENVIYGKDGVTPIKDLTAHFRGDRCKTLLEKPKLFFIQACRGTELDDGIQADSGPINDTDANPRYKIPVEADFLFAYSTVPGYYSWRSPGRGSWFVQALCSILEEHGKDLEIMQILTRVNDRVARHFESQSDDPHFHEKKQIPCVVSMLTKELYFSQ

[4] = target: T2, Caspase-8; assay: Binding affinity against caspase-8 expressed in Escherichia coli. BL21(DE3) by fluorometric assay
Procedure, shortened: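 E. coli-expressed active caspase-8, titrated with Z-VAD-FMK, 25-50 nM, with 40 µM Ac-IETD-AFC in 10 mM phosphate buffer (pH 7.5), 10 mM NaCl. Fluorescence at ex 405 / em 505 nm, followed kinetically over 30 min at room temperature. Ki from Lineweaver-Burk double-reciprocal analysis over varied substrate concentrations, assuming competitive inhibition.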

| SMILES | pIC50 [1] | pIC50 [2] | pIC50 [3] | pKi [4] |
| --- | --- | --- | --- | --- |
| CCOC(=O)c1ccc(N/C=C(\C#N)c2nc(-c3cc4cc([N+](=O)[O-])ccc4oc3=O)cs2)cc1 | < 4.00 |  |  |  |
| COc1ccc(N/C=C(\C#N)c2nc(-c3cc4cc([N+](=O)[O-])ccc4oc3=O)cs2)cc1 | < 3.00 |  |  |  |
| O=C(Sc1cccs1)c1csc(C2COc3ccccc3O2)n1 (configuration not stated) |  | 4.21 | < 3.70 |  |
| O=C(NCc1ccco1)c1csc(C2COc3ccccc3O2)n1 (configuration not stated) | 3.88 | 4.22 | < 3.70 |  |
| Cc1nc(C2COc3ccccc3O2)sc1C(=O)O (configuration not stated) | 3.89 | < 3.70 | < 3.70 |  |
| FC(F)(F)c1cccc(-c2csc(C3COc4ccccc4O3)n2)c1 (configuration not stated) |  |  |  | 5.57 |

Results, then the molecule that gave them:

| pIC50 [1] | pIC50 [2] | pIC50 [3] | pKi [4] | SMILES |
| --- | --- | --- | --- | --- |
|  | 4.22 | < 3.70 |  | O=C(Oc1ccccc1)c1csc(C2COc3ccccc3O2)n1 (configuration not stated) |
|  | < 3.70 | < 3.70 |  | O=C(Oc1ccc(Cl)cc1)c1csc(C2COc3ccccc3O2)n1 (configuration not stated) |
| 3.89 | < 3.70 | < 3.70 |  | CN(C)C(=O)c1csc(C2COc3ccccc3O2)n1 (configuration not stated) |
|  |  |  | 4.52 | CCOC(=O)c1csc(C2COc3ccccc3O2)n1 (configuration not stated) |
| 3.82 | < 3.70 | < 3.70 |  | O=C(c1csc(C2COc3ccccc3O2)n1)N1CCOCC1 (configuration not stated) |
|  | < 3.70 | < 3.70 |  | CCOC(=O)c1sc(C2COc3ccccc3O2)nc1C (configuration not stated) |
| < 3.70 | 4.12 | 3.77 |  | O=C(O)c1csc(C2COc3ccccc3O2)n1 (configuration not stated) |
